Laboratory results from ChEMBL document CHEMBL3596120, “Discovery of natural alkaloid bouchardatine as a novel inhibitor of adipogenesis/lipogenesis in 3T3-L1 adipocytes” (Bioorg Med Chem, 2015).
Activity calls are given as the source filed them.

Assays:
[1] = Reduction in FAS protein expression in mouse 3T3L1 cells at 0.2 mM after 3 days by Western blot method; assay type: functional, cell-based; conditions: 3T3-L1
Outline: (§1)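 3T3-L1 preadipocytes grown in DMEM with 10% FBS at 37 °C under 5% CO2. Differentiation starts 2 days post-confluence (day 0) with IBMX, 100 ng/mL dexamethasone and insulin for 3 d, then insulin in 10% FBS/DMEM for 3 d, then basic medium for 3 d. Compound is added on day 0 and renewed at day 3. Vehicle control receives the same volume of DMSO.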

3T3-L1 [2] = assay: Increase in AMPKalpha Thr172 phosphorylation in mouse 3T3L1 cells at 0.2 mM after 9 days by Western blot method; assay type: cell-based
Outline: (§2)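 Mouse 3T3-L1 cells taken through the differentiation protocol, with compound or DMSO vehicle given from day 0 and renewed at day 3. Cells lysed on ice for 0.5 h in RIPA with PMSF, Na3VO4, NaF and protease inhibitors, then centrifuged at 12,000g. Lysates run on 12% SDS-PAGE and transferred to PVDF. Blots probed overnight at 4 °C and detected with HRP secondary. Bands quantified by optical density against GAPDH. Three independent experiments.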

[3] = Reduction in C/EBPalpha protein expression in mouse 3T3L1 cells at 0.2 mM after 3 days by Western blot method; assay type: functional, cell-based; conditions: 3T3-L1; outline: as §2
[4] = Reduction in PPARgamma protein expression in mouse 3T3L1 cells at 0.2 mM after 3 days by Western blot method; assay type: functional, cell-based; conditions: 3T3-L1; outline: as §1
3T3-L1 [5] = assay: Activation of AMPK in mouse 3T3L1 cells assessed as increase in ACC Ser79 phosphorylation at 0.2 mM after 9 days by Western blot method; assay type: cell-based; outline: as §2
3T3-L1 [6] = assay: Effect on in AMPKalpha protein expression in mouse 3T3L1 cells at 25 uM after 0.5 to 4 hrs by Western blot method; assay type: functional, cell-based
[7] = Reduction in SCD1 protein expression in mouse 3T3L1 cells at 0.2 mM after 3 days by Western blot method; assay type: functional, cell-based; conditions: 3T3-L1; outline: as §1
3T3-L1 [8] = assay: Inhibition of adipogenesis in mouse 3T3L1 cells assessed as reduction in triglyceride content at 0.2 mM by colorimetric assay; assay type: functional, cell-based
[9] = Reduction in SREBP-1c protein expression in mouse 3T3L1 cells at 0.2 mM after 3 days by Western blot method; assay type: functional, cell-based; conditions: 3T3-L1; outline: as §1

Measured: Activity

NC(=O)c1ncn([C@@H]2O[C@H](CO)[C@@H](O)[C@H]2O)c1N
inactive: 3T3-L1 [6]
active: all other assays above
